Experimental data from ChEMBL document CHEMBL1123866, “Benzimidazole derivatives with atypical antiinflammatory activity” (J Med Chem, 1987).

test system: Rattus norvegicus; assay: Antiinflammatory activity was evaluated for the compound in rat adjuvant arthritis model and the percent of inhibition was determined at 50 mg/kg dose administered orally; assay type: functional; conditions: route oral
Outline: (§1)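 Rats, ten per group, were dosed orally with a suspension in 1% acacia in distilled water, starting immediately after adjuvant injection and then once daily for 14 days in total. Foot volume of the noninjected hind paw was measured by mercury displacement to the lateral malleolus 24 h after the final dose. Percent inhibition of swelling was calculated against untreated arthritic controls.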

`Cc1ccc2[nH]c(S(=O)(=O)CC(F)(F)F)nc2c1` gave an inhibition in vivo at 50 mg/kg of 72%.

test system: Rattus norvegicus; assay: Antiinflammatory activity was evaluated for the compound in rat adjuvant arthritis model and the percent of inhibition was determined at 1 mg/kg dose administered orally; conditions: po, read-out: Inhibition

For `COc1ccc2c(c1)c(CC(=O)O)c(C)n2C(=O)c1ccc(Cl)cc1` [INDOMETHACIN], the inhibition in vivo at 1 mg/kg was 69%.

test system: Rattus norvegicus; assay: Anti-inflammatory activity (% inhibition of paw swelling)in rat adjuvant arthritis model at 25 mg/kg oral dose; assay type: functional; conditions: not given; outline: as §1

In order of rising inhibition in vivo at 25 mg/kg:
1. O=S(=O)(c1nc2cc(Cl)ccc2[nH]1)C(F)(F)C(F)(F)F  0%
2. O=S(=O)(c1nc2cc(Cl)ccc2[nH]1)C(F)(F)C(F)(F)C(F)(F)F  0%
3. CCCc1ccc2[nH]c(S(=O)(=O)CC(F)(F)F)nc2c1  0%
4. O=S(=O)(CC(F)(F)F)c1nc2cc(C(F)(F)F)ccc2[nH]1  0%
5. Cc1ccc2[nH]c(S(=O)(=O)C(F)(F)C(F)(F)F)nc2c1  8%
6. COC(=O)c1ccc2[nH]c(S(=O)(=O)CC(F)(F)F)nc2c1  11%
7. CCS(=O)(=O)c1nc2cc(C)ccc2[nH]1  17%
8. Cc1cc2nc(S(=O)(=O)CC(F)(F)F)[nH]c2cc1C  18%
9. O=S(=O)(CC(F)(F)F)c1nc2cc(Cl)c(Cl)cc2[nH]1  24%
10. O=S(=O)(CC(F)(F)F)c1nc2cc(Cl)ccc2[nH]1  28%
11. CCc1ccc2[nH]c(S(=O)(=O)CC(F)(F)F)nc2c1  34%
12. O=S(=O)(CC(F)(F)F)c1nc2cc(F)ccc2[nH]1  43%
13. Cc1cc2[nH]c(S(=O)(=O)CC(F)(F)F)nc2cc1F  44%
14. O=S(=O)(CC(F)(F)F)c1nc2ccccc2[nH]1  52%
15. Cc1ccc2[nH]c(S(=O)(=O)CC(F)(F)F)nc2c1  52%
16. CC(C)Cc1ccc(C(C)C(=O)O)cc1 (stereo not drawn) [IBUPROFEN]  73%
